Source: PubChem BioAssay
TRPC6 inh: mouse TRPC6 channel inhibition; HEK293-TRPC6, membrane potential dye, ACh-evoked depolarization; stronger effect = lower value; B-score at 10 µM; 1.1% of 310,000 active;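 active means B-score under library mean minus 3 SD, initial fluorescence not abnormally high, positive integrated signal ratio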;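 further: B-score derived from integrated fluorescence ratio over the kinetic read; more negative B-score means stronger inhibition of depolarization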
TRPC6 activator: activates the mouse TRPC6 cation channel; Q61143; HEK293-TRPC6 membrane potential dye fluorescence; stronger effect = higher value; B-score at 10 µM; 0.13% of 310,000 active; AID 2550;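 active means B-score of the integrated fluorescence ratio above library mean plus 3 SD, and starting fluorescence ratio within library mean plus 5 SD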;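 further: higher score means more depolarization so channel activation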
TRPC4 inh: TRPC4 (mouse) channel inhibition | Q9QUQ5 | B-score at 10 µM | HEK293 TRPC4beta/mu-opioid, DAMGO-evoked Fluo4 calcium flux; stronger effect = lower value | 0.39% of 300,000 active;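 active means B-score over 3 SD under the library average, no early fluorescence shift, positive overall ratio signal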
Target sequence (Q9QUQ5 whole entry, looked up): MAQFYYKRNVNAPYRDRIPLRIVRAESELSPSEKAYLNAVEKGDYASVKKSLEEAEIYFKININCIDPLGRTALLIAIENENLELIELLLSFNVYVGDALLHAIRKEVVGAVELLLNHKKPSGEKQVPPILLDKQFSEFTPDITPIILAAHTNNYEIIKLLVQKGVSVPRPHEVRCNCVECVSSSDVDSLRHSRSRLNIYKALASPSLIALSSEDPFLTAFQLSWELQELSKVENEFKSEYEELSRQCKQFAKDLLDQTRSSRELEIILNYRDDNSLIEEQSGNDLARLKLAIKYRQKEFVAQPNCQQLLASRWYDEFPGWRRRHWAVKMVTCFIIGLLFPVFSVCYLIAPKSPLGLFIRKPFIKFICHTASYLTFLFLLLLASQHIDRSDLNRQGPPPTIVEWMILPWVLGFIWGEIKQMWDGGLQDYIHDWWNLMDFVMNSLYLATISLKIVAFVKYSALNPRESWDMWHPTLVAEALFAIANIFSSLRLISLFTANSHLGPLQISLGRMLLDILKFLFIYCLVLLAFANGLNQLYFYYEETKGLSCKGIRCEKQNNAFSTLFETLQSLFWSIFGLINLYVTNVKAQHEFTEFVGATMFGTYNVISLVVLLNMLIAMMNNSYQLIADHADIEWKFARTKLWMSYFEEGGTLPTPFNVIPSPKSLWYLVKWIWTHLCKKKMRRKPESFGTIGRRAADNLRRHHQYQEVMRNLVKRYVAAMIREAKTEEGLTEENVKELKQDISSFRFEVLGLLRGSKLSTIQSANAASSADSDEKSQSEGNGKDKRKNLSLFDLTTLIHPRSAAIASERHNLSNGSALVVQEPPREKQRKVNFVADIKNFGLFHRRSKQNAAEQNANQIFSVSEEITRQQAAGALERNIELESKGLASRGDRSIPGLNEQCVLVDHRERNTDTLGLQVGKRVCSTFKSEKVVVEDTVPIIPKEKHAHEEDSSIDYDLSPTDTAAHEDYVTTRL
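Assay system: TRPC4beta/mu-opioid receptor HEK293 cell line; compound dosing: single concentration per test compound; detection: Fluo4 Ca2+ flux fluorescence; evaluation: per-well B score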
TRPC4 act: TRPC4 (mouse) channel activation. Q9QUQ5. HEK293 TRPC4beta/mu-opioid, Fluo4 calcium fluorescence; stronger effect = higher value. B-score at 10 µM. 0.49% of 310,000 active;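 active means B-score above 5 SD of library B-scores, and initial fluorescence ratio not above library mean plus 5 SD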;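 further: positive B-score marks a calcium rise read as TRPC4 activation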
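Assay system: HEK293 cells stably co-expressing mouse TRPC4beta and mu-opioid receptor / Timing: Fluo4 dye loading 45 min at room temperature, 110 s recording / Signal: Fluo4 calcium-sensitive dye fluorescence, kinetic, 1 Hz baseline / Read-out: integrated baseline-normalised fluorescence ratio, converted to per-well B score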
TRPC4 potent: allosteric potentiators of mouse TRPC4 channel; Q9QUQ5; HEK293 TRPC4beta/mu-opioid, DAMGO EC20, Fluo-4 Ca2+ flux; stronger effect = higher value; B-score at 10 µM; 0.42% of 310,000 active;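 active means B-score of calcium response area above 5 SD of library B-scores, with initial fluorescence ratio within 5 SD of library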;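 further: B-score of integrated fluorescence ratio over time as area under calcium response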
TRPC4 spec 2: second check of whether TRPC6 inhibitors also affect mouse TRPC4. HEK293 TRPC4/MOR, membrane potential dye fluorescence; channel activated by saturating DAMGO dose. inhibition, % at 10 µM. 42% of 920 active. shares compounds with TRPC6 inh;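 active means compounds whose fluorescence signal differed from control wells by over 3 SD, either direction, in both duplicate plates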
TRPC4 spec: selectivity of TRPC6 inhibitors: effect on mouse TRPC4. HEK293 TRPC4/mu-opioid, membrane potential fluorescence. activity change, negative = inhibition, % at 10 µM. 61% of 920 active. shares compounds with TRPC6 inh;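 active means rise or fall in signal beyond 3 SD of buffer-only wells in both replicate plates, either sign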;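 further: integrated kinetic ratio of fluorescence range over baseline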
HEK293 MPD ctr 2-1: second check of TRPC6 inhibitor effects in parental HEK293 cells | parental HEK293 membrane potential dye fluorescence; maximal acetylcholine challenge after compound addition | 31% of 920 active | shares compounds with TRPC6 inh | signal change vs control, % at 10 µM;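 active means membrane potential signal moving either way by over 3 SD of the maximum-effect control, in both duplicate plates, meaning non-specific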
HEK293 MPD ctr-1: counter-screen for TRPC6 inhibitors: effect in parental HEK293 cells. shares compounds with TRPC6 inh. parental HEK293 membrane potential dye fluorescence. membrane potential signal change, % at 10 µM. 60% of 920 active. AID 2780;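 active means membrane potential signal shifting up or down by more than 3 SD of buffer-only wells, on both duplicate plates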
HEK293 MPD ctr-2: checks TRPC6 modulator effects in parental HEK293 cells. shares compounds with TRPC6 inh. membrane potential dye fluorescence. membrane potential signal change, % at 10 µM. 51% of 2,400 active. AID 488924;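 active means membrane potential signal moves up or down beyond 5 SD from buffer-only wells, on both duplicate plates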
HEK293 MPD ctr 2-2: parental HEK293 nonspecific activity of TRPC6 modulators, second screen; shares compounds with TRPC6 inh; membrane potential dye fluorescence; after compound, maximal acetylcholine stimulation; inhibition, % at 10 µM; 14% of 2,400 active;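 active means membrane potential signal drops by more than 5 SD from the mean control signal, in both duplicate plates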;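 further: plate controls were acetylcholine ECmax control wells for no effect and buffer only wells for full effect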
TRPC4 ctr mod: mouse TRPC4 off-target activity of TRPC6 modulators; 69% of 2,400 active; percent change from control (negative = decrease, positive = increase), % at 10 µM; shares compounds with TRPC6 inh; HEK293 TRPC4/mu-opioid, membrane potential fluorescence;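 active means membrane potential signal moved up or down beyond 5 SD of buffer control wells, in both duplicate plates, actives on both sides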;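 further: plate controls were assay buffer wells for no effect and DAMGO maximal-effect wells for full effect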
TRPC4/MOR inh 2: mouse TRPC4 off-target activity of TRPC6 modulators, second screen; shares compounds with TRPC6 inh; HEK293 TRPC4/mu-opioid, membrane potential dye fluorescence; stimulated with maximal-effect DAMGO; inhibition, % at 10 µM; 55% of 2,400 active;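 active means drop in membrane potential signal beyond 5 SD of the control wells in both duplicate plates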;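 further: TRPC4 counter screen for TRPC6 hits run under conditions tuned for TRPC6 not TRPC4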
TRPC6 inh conf: confirmation of mouse TRPC6 inhibitors; 43% of 3,300 active; shares compounds with TRPC6 inh; AID 488960; HEK293-TRPC6, membrane potential dye, ACh-evoked depolarization; inhibition, % at 10 µM;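 active means fluorescence ratio falls more than 5 SD below the full-stimulation control mean, in both duplicate runs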;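 further: integrated fluorescence ratio of peak minus minimum over baseline after agonist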
TRPC6 act confirm: mouse TRPC6 activator confirmation; AID 488961; HEK293-TRPC6 membrane potential dye fluorescence, FDSS; 11% of 2,800 active; activation, % at 10 µM; shares compounds with TRPC6 inh;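 active means ratio signal rise beyond 5 SD above unstimulated control wells' mean, seen in both duplicate runs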;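 further: plate controls were buffer EC0 wells for no effect and acetylcholine ECmax response for full effect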
* hit, by the source's call. In the library only some 2.3% were active in any assay of this set; here they are far more common.

CCOC(=O)C1Cc2c([nH]c3ccccc23)CN1 (stereo unspecified) was read as TRPC6 inh -8.6*, TRPC6 activator inactive, TRPC4 inh inactive, TRPC4 act inactive, TRPC4 potent inactive, TRPC4 spec 2 inactive, TRPC4 spec inactive, HEK293 MPD ctr 2-1 inactive, HEK293 MPD ctr-1 -0.1%*, TRPC6 inh conf inactive and TRPC6 act confirm inactive.
O=C(NCCCN1CCOCC1)C(=O)N/N=C/c1ccc(F)cc1 was read as TRPC6 inh inactive, TRPC6 activator inactive, TRPC4 inh inactive, TRPC4 act inactive and TRPC4 potent inactive.
CC1CCCCN1CCCNC(=O)CCCN1C(=O)c2cccnc2Sc2ccccc21 (stereo unspecified) was read as TRPC6 inh inactive, TRPC6 activator inactive, TRPC4 inh inactive, TRPC4 act inactive and TRPC4 potent inactive.
`NC(=O)Cn1nnc(-c2ccccc2NC(=O)c2cnccn2)n1` gave TRPC6 inh inactive, TRPC6 activator inactive, TRPC4 inh inactive, TRPC4 act inactive and TRPC4 potent inactive.
Cc1cccc(OCCN2CCOCC2)c1C was read as TRPC6 inh inactive, TRPC6 activator inactive, TRPC4 inh inactive, TRPC4 act inactive and TRPC4 potent inactive.
`O=C(N/N=C/c1ccccc1[N+](=O)[O-])C(=O)N1CCCC1` gave TRPC6 inh inactive, TRPC6 activator inactive, TRPC4 inh inactive, TRPC4 act inactive and TRPC4 potent inactive.
CC1CN(S(=O)(=O)c2ccc(C(=O)N(CCCN(C)C)c3nc4c(Cl)cccc4s3)cc2)CC(C)O1 (stereo unspecified) was read as TRPC6 inh -7.5*, TRPC6 activator inactive, TRPC4 inh inactive, TRPC4 act inactive, TRPC4 potent inactive, HEK293 MPD ctr-2 inactive, HEK293 MPD ctr 2-2 inactive, TRPC4 ctr mod -14%*, TRPC4/MOR inh 2 68%*, TRPC6 inh conf inactive and TRPC6 act confirm inactive.
For Cn1cccc1/C=C1\CC(C(C)(C)C)C/C(=C\c2cccn2C)C1=O (stereo unspecified) the results were TRPC6 inh inactive, TRPC6 activator 30*, TRPC4 inh inactive, TRPC4 act inactive, TRPC4 potent inactive, HEK293 MPD ctr-2 182%*, HEK293 MPD ctr 2-2 inactive, TRPC4 ctr mod inactive, TRPC4/MOR inh 2 inactive, TRPC6 inh conf inactive and TRPC6 act confirm inactive.
O=C(c1cccc(S(=O)(=O)Nc2ccccc2F)c1)N1CCN(c2ccccc2F)CC1 was read as TRPC6 inh -6.5*, TRPC6 activator inactive, TRPC4 inh inactive, TRPC4 act inactive, TRPC4 potent inactive, HEK293 MPD ctr-2 inactive, HEK293 MPD ctr 2-2 inactive, TRPC4 ctr mod inactive, TRPC4/MOR inh 2 inactive and TRPC6 inh conf 64%*.
For Cc1ccc(-c2n[nH]c(=S)n2-c2ccccc2)cc1 the results were TRPC6 inh inactive, TRPC6 activator inactive, TRPC4 inh inactive, TRPC4 act inactive and TRPC4 potent inactive.
For COCc1cc(C)nc(SCC[N+](C)(C)CC(=O)Nc2cccc(C)c2)c1C#N the results were TRPC6 inh -7*, TRPC6 activator inactive, TRPC4 inh inactive, TRPC4 act inactive, TRPC4 potent inactive, TRPC4 spec 2 inactive, TRPC4 spec -13%*, HEK293 MPD ctr 2-1 inactive, HEK293 MPD ctr-1 -170%*, TRPC6 inh conf inactive and TRPC6 act confirm inactive.
For Cc1cccc(CN2CCCC(C(=O)Nc3ccc(-c4cscn4)cc3)C2)c1 (stereo unspecified) the results were TRPC6 inh inactive, TRPC6 activator inactive, TRPC4 inh inactive, TRPC4 act inactive and TRPC4 potent inactive.
For CC(C)(O)C#Cc1ccc(CN2CCN(C3CCCCC3)C(CCO)C2)s1 (stereo unspecified) the results were TRPC6 inh -7.4*, TRPC6 activator inactive, TRPC4 inh inactive, TRPC4 act inactive, TRPC4 potent inactive, TRPC4 spec 2 inactive, TRPC4 spec inactive, HEK293 MPD ctr 2-1 inactive, HEK293 MPD ctr-1 inactive, TRPC6 inh conf inactive and TRPC6 act confirm inactive.
`O=C(O)c1cn(-c2ccccc2)nc1-c1cccnc1` gave TRPC6 inh inactive, TRPC6 activator inactive, TRPC4 inh inactive, TRPC4 act inactive and TRPC4 potent inactive.
For COC(=O)c1cccc(CSC(=S)N2CCCC2)c1 the results were TRPC6 inh inactive, TRPC6 activator 13*, TRPC4 inh inactive, TRPC4 act inactive, TRPC4 potent inactive, HEK293 MPD ctr-2 inactive, HEK293 MPD ctr 2-2 inactive, TRPC4 ctr mod inactive, TRPC4/MOR inh 2 inactive and TRPC6 act confirm 130%*.
